≈ marks a conversion by molar mass, not a printed value. Calls of active or inactive are those of the source. The rule behind the calls is not given here.
How the values were obtained:
Candida albicans [1] = test: Antifungal activity against itraconazole and fluconazole resistant Candida albicans ATCC MYA-1003 after 48 hrs by broth dilution method; assay type: functional
Summary of the method: (§1)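 CLSI M27-A3 broth microdilution with minor modifications. Overnight YPD culture grown at 35 °C, 200 rpm, adjusted to OD600 0.12, diluted in RPMI 1640 buffered to pH 7.0 with 0.165 M MOPS to a final 1–2 × 10^3 CFU/mL. Test compounds at 0.015–31.3 µg/mL, 48 h at 35 °C, DMSO <1.25%. […] Triplicate.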

Candida albicans [2] = test: Antifungal activity against Candida albicans ATCC 64124 after 48 hrs by broth dilution method; assay type: functional; summary of the method: as §1
Candida albicans [3] = test: Ratio of MIC in presence of 10% FBS to MIC in absence of 10% FBS for Candida albicans ATCC 10231; assay type: functional
Summary of the method: (§2)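 MIC broth dilution run in parallel in RPMI 1640 with or without 10% fetal bovine serum against C. albicans ATCC 10231, C. parapsilosis ATCC 22019 and A. nidulans ATCC 38163.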

[4] = Solubility of the compound in DMSO; assay type: physicochemical
HEK293 = test: Cytotoxicity against HEK293 cells up to 31 ug/ml after 24 hrs by resazurin-based fluorescence assay; assay type: cell-based; settings: human, hek293, 24 h
Summary of the method: (§3)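 Cells grown in DMEM with 10% FBS at 37 °C, 5% CO2, and seeded at 10000 (HEK-293) or 3000 (BEAS-2B, A549) per well. After 16 h, exposed 24 h to 0.13–31 µg/mL final in medium with 0.1–0.4% DMSO. Resazurin added for 6–10 h; fluorescence read at 560/590 nm and survival normalized to DMSO control after background subtraction. Triton X-100 12.5% v/v positive control; duplicate.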

Candida albicans [5] = test: Antibiofilm activity against voriconazole resistant Candida albicans ATCC 64124 sessile cells incubated for 24 hrs by XTT reduction assay; assay type: functional; settings: ATCC 64124, 24 h
Summary of the method: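 Strain B grown overnight in YPD broth at 35 °C, diluted to OD600 0.1 (~10^6 CFU/mL), then grown statically for 24 h at 37 °C to form biofilm. Washed with PBS, then drug in RPMI 1640 at 0.12–62.5 µg/mL for 24 h at 37 °C. Read-out: XTT 0.5 mg/mL with menadione 1 µM, 2 h, A490. SMIC50/SMIC80 are 50%/80% decreases versus drug-free biofilm. Duplicate.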

Candida parapsilosis [6] = test: Antifungal activity against Candida parapsilosis ATCC 22019 after 48 hrs by broth dilution method; assay type: functional
Candida parapsilosis [7] = test: Ratio of MIC in presence of 10% FBS to MIC in absence of 10% FBS for Candida parapsilosis ATCC 22019; assay type: functional; summary of the method: as §2
Aspergillus terreus = test: Antifungal activity against Aspergillus terreus ATCC MYA-3633 after 48 hrs by broth dilution method; assay type: functional
Summary of the method: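 Molds tested per CLSI M38-A2. Spores were harvested from sporulating PDA cultures by filtering through glass wool and counted on a hemocytometer. Serial dilutions (0.03–31.3 µg/mL) were made in RPMI 1640 buffered to pH 7.0 with 0.165 M MOPS, final inoculum 5 × 10^5 CFU/mL.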

Candida albicans [8] = test: Antifungal activity against itraconazole and fluconazole resistant Candida albicans ATCC MYA-1237 after 48 hrs by broth dilution method; assay type: functional; summary of the method: as §1
Candida parapsilosis [9] = test: Antifungal activity against Candida parapsilosis ATCC 22019 after 48 hrs in the presence of 10% FBS by broth dilution method; assay type: functional; settings: Lodderomyces parapsilosis, ATCC 22019, 48 h
[10] = Aqueous solubility of the compound; assay type: physicochemical; settings: buffer
Aspergillus flavus = test: Antifungal activity against Aspergillus flavus ATCC MYA-3631 after 48 hrs by broth dilution method; assay type: functional; settings: ATCC MYA-3631, 48 h
Pichia kudriavzevii = test: Antifungal activity against Candida krusei ATCC 6258 after 48 hrs by broth dilution method; assay type: functional
Summary of the method: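 Yeasts tested per CLSI M27-A3 with minor changes. An overnight YPD culture (35 °C, 200 rpm) was adjusted to OD600 0.12 and diluted in MOPS-buffered RPMI 1640 (pH 7.0) to a final 1–2 × 10^3 CFU/mL. Compounds 0.015–31.3 µg/mL, DMSO <1.25%.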

Aspergillus nidulans [11] = test: Antifungal activity against Aspergillus nidulans ATCC 38163 after 48 hrs by broth dilution method; assay type: functional
Summary of the method: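 A. nidulans run per CLSI M38-A2. PDA spores were filtered through glass wool and counted by hemocytometer. Test range 0.03–31.3 µg/mL in MOPS-buffered RPMI 1640 (pH 7.0), final 5 × 10^5 CFU/mL.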

Candida albicans [12] = test: Antifungal activity against Candida albicans ATCC 10231 after 48 hrs by broth dilution method; assay type: functional; settings: ATCC 10231, 48 h
Candida albicans [13] = test: Ratio of MIC80 for voriconazole resistant Candida albicans ATCC 64124 sessile cells to MIC for voriconazole resistant Candida albicans ATCC 64124; assay type: functional
Candida albicans [14] = test: Antifungal activity against itraconazole and fluconazole resistant Candida albicans ATCC 90819 after 48 hrs by broth dilution method; assay type: functional; summary of the method: as §1
Candida albicans [15] = test: Antifungal activity against itraconazole and fluconazole susceptible Candida albicans ATCC MYA-2310 after 48 hrs by broth dilution method; assay type: functional
A549 = test: Cytotoxicity against human A549 cells up to 31 ug/ml after 24 hrs by resazurin-based fluorescence assay; assay type: cell-based; settings: a549, 24 h; summary of the method: as §3
BEAS-2B = test: Cytotoxicity against human BEAS2B cells up to 31 ug/ml after 24 hrs by resazurin-based fluorescence assay; assay type: cell-based; summary of the method: as §3
Nakaseomyces glabratus [16] = test: Antifungal activity against Candida glabrata ATCC 2001 after 48 hrs by broth dilution method; assay type: functional, CBS 138
Candida albicans [17] = test: Antifungal activity against Candida albicans ATCC 10231 after 48 hrs in the presence of 10% FBS by broth dilution method; assay type: functional; settings: ATCC 10231, 48 h
Candida albicans [18] = test: Antifungal activity against itraconazole and fluconazole susceptible Candida albicans ATCC MYA-2876 after 48 hrs by broth dilution method; assay type: functional
Aspergillus nidulans [19] = test: Ratio of MIC in presence of 10% FBS to MIC in absence of 10% FBS for Aspergillus nidulans ATCC 38163; assay type: functional; summary of the method: as §2
Aspergillus nidulans [20] = test: Antifungal activity against Aspergillus nidulans ATCC 38163 after 48 hrs in the presence of 10% FBS by broth dilution method; assay type: functional; settings: ATCC 38163, 48 h
Candida albicans [21] = test: Fungistatic activity against Candida albicans ATCC 10231 at 1 to 4 times MIC incubated for 24 hrs by time kill assay; assay type: functional
Summary of the method: (§4)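 Overnight YPD cultures diluted in RPMI 1640 to an inoculum of 1–4 × 10^5 CFU/mL. […] Final volume 4 mL, 35 °C, 200 rpm, 24 h. Sampled at 0, 3, 6, 9, 12 and 24 h, serially diluted and plated on PDA. Colonies counted after 48 h (24 h for strain A). Detection limit 100 CFU/mL. Duplicate.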

Candida albicans [22] = test: Inhibition of 14alpha-demethylase in Candida albicans ATCC 10231 assessed as lanosterol levels at 0.12 ug/mL by GC-MS analysis; parameters: scale not given: the % may be the effect or the level left
Summary of the method: (§5)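 Sterols were extracted from treated C. albicans ATCC 10231 (strain A) cells and profiled by GC-MS. Each sterol (lanosterol, ergosterol, eburicol, 14α-methyl ergosta-8,24(28)-diene-3β,6α-diol) is reported as a percentage of the sterol composition. A DMSO-treated culture served as the no-drug comparison.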

Candida parapsilosis [23] = test: Fungistatic activity against Candida parapsilosis ATCC 22019 at 1 to 4 times MIC incubated for 24 hrs by time kill assay; assay type: functional; summary of the method: as §4
Candida albicans [24] = test: Inhibition of 14alpha-demethylase in Candida albicans ATCC 10231 assessed as ergosterol levels at 0.12 ug/mL by GC-MS analysis; parameters: scale not given: the % may be the effect or the level left; summary of the method: as §5
Candida albicans [25] = test: Inhibition of 14alpha-demethylase in Candida albicans ATCC 10231 assessed as eburicol levels at 0.12 ug/mL by GC-MS analysis; parameters: scale not given: the % may be the effect or the level left; summary of the method: as §5
Nakaseomyces glabratus [26] = test: Fungistatic activity against Candida glabrata ATCC 2001 at 4 times MIC incubated for 24 hrs by time kill assay; assay type: functional; settings: CBS 138; summary of the method: as §4
Candida albicans [27] = test: Inhibition of 14alpha-demethylase in Candida albicans ATCC 10231 assessed as 14alpha-methyl ergosta-8,24(28)-dien-3beta,6alpha-diol levels at 0.12 ug/mL by GC-MS analysis; parameters: scale not given: the % may be the effect or the level left; summary of the method: as §5
Candida albicans [28] = test: Inhibition of 14alpha-demethylase in Candida albicans ATCC 10231 assessed as total sterol levels at 0.12 ug/mL by GC-MS analysis; parameters: scale not given: the % may be the effect or the level left

## CCCCCCCCCCCCCCN1CCNCC1
Candida albicans [1]; Candida albicans, ATCC MYA-1003, 48 h
  MIC: 6.9 µM (≈ 1.95 µg/mL)
Candida albicans [2]; Candida albicans, ATCC 64124, 48 h
  MIC: 3.5 µM (≈ 0.989 µg/mL)
Candida albicans [3]
  Ratio: 2 - 8
[4]
  solubility: Soluble
HEK293
  Activity: Toxic
Candida albicans [5]
  MIC50: 15.6 µg/mL (≈ 55.2 µM)
  MIC80: 62.5 µg/mL (≈ 221 µM)
Candida parapsilosis [6]; Lodderomyces parapsilosis, ATCC 22019, 48 h
  MIC: 3.5 µM (≈ 0.989 µg/mL)
Candida parapsilosis [7]
  Ratio: 2 - 8
Aspergillus terreus; Aspergillus terreus, ATCC MYA-3633, 48 h
  MIC: 3.5 µM (≈ 0.989 µg/mL)
Candida albicans [8]; Candida albicans, ATCC MYA-1237, 48 h
  MIC: 6.9 µM (≈ 1.95 µg/mL)
Candida parapsilosis [9]
  MIC: 7.8 µg/mL
[10]
  solubility: Soluble
Aspergillus flavus
  MIC: 3.5 µM (≈ 0.989 µg/mL)
Pichia kudriavzevii; Pichia kudriavzevii, ATCC 6258, 48 h
  MIC: 3.5 µM (≈ 0.989 µg/mL)
Aspergillus nidulans [11]; Aspergillus nidulans, ATCC 38163, 48 h
  MIC: 3.5 µM (≈ 0.989 µg/mL)
Candida albicans [12]
  MIC: 3.5 µM (≈ 0.989 µg/mL)
Candida albicans [13]
  Ratio: 16 - 64
Candida albicans [14]; Candida albicans, ATCC 90819, 48 h
  MIC: 6.9 µM (≈ 1.95 µg/mL)
Candida albicans [15]; Candida albicans, ATCC MYA-2310, 48 h
  MIC: 3.5 µM (≈ 0.989 µg/mL)
A549
  Activity: Toxic
BEAS-2B
  Activity: Toxic
Nakaseomyces glabratus [16]; Nakaseomyces glabratus, CBS 138, 48 h
  MIC: 3.5 µM (≈ 0.989 µg/mL)
Candida albicans [17]
  MIC: 7.8 µg/mL
Candida albicans [18]; Candida albicans, ATCC MYA-2876, 48 h
  MIC: 3.5 µM (≈ 0.989 µg/mL)
Aspergillus nidulans [19]
  Ratio: 2 - 8
Aspergillus nidulans [20]
  MIC: 7.8 µg/mL

## C[C@@H](c1ncncc1F)[C@](O)(Cn1cncn1)c1ccc(F)cc1F [VORICONAZOLE]
Candida albicans [21]
  Activity: Active
Candida albicans [1]
  MIC=<50: 5.6 µM (≈ 1.96 µg/mL)
Candida albicans [2]
  MIC=<50: 11.2 µM (≈ 3.91 µg/mL)
Candida albicans [22]
  Activity: 18.5%
Candida albicans [5]
  MIC50: 62.5 µg/mL (≈ 179 µM)
  MIC80: 62.5 µg/mL (≈ 179 µM)
Candida parapsilosis [23]
  Activity: Active
Candida albicans [24]
  Activity: 64.9%
Candida parapsilosis [6]
  MIC=<50: <0.06 µM
Aspergillus terreus
  MIC=<50: 0.34 µM (≈ 0.119 µg/mL)
Candida albicans [8]
  MIC=<50: 22.3 µM (≈ 7.79 µg/mL)
Candida parapsilosis [9]
  MIC: 0.015 µg/mL
Candida albicans [25]
  Activity: 2.14%
Nakaseomyces glabratus [26]
  Activity: Active
Pichia kudriavzevii
  MIC=<50: 0.34 µM (≈ 0.119 µg/mL)
Aspergillus nidulans [11]
  MIC=<50: 0.34 µM (≈ 0.119 µg/mL)
Candida albicans [27]
  Activity: 10.1%
Candida albicans [14]
  MIC=<50: 5.6 µM (≈ 1.96 µg/mL)
Candida albicans [15]
  MIC=<50: 2.8 µM (≈ 0.978 µg/mL)
Candida albicans [28]
  Activity: 1.56 to 2.79%
Nakaseomyces glabratus [16]
  MIC=<50: 0.17 µM (≈ 0.0594 µg/mL)
Candida albicans [18]
  MIC=<50: 5.6 µM (≈ 1.96 µg/mL)
Aspergillus nidulans [20]
  MIC: 0.12 µg/mL

— ChEMBL document CHEMBL4024783, “Alkylated Piperazines and Piperazine-Azole Hybrids as Antifungal Agents” (J Med Chem, 2018)
